Assay: Toxicity liver stage against HepG2, at 10uM
Type: cell-based
Set-up: test concentration 10 uM, cell line HepG2-A16-CD81EGFP
Conditions: human, HepG2-A16-CD81EGFP cells; read-out: INHIBITION
Procedure, shortened: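 Uninfected HepG2-A16-CD81EGFP cells, 3 × 10^3 per well, 1536-well, plated on prespotted compound at 10 μM final, parasite-free screening media added to match infected plates; puromycin 10 μM positive, DMSO 0.5% negative; run in parallel with 48 h PbLuc assay at 37 °C, 5% CO2; viability by CellTiter-Glo luminescence, normalized to controls.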

COC(=O)[C@H](C)NC(=O)Cc1c(C)nc2cc(=O)[nH]n2c1C
cytotoxicity at 10 µM: -1.51%

CCc1ccc(C(=O)N2CCN(CC(O)c3ccccc3)CC2)o1 (centres undefined)
cytotoxicity at 10 µM: -2.54%

Cn1ccnc1CN1CCN(CC(O)c2ccccc2)CC1 (centres undefined)
cytotoxicity at 10 µM: -11.4%

O=C1CC[C@H]2[C@H](CCN2C(=O)c2ccc[nH]2)N1CCN1CCOCC1
cytotoxicity at 10 µM: 3.3%

COCc1ncc(CN2CC[C@@](O)(COC)C(C)(C)C2)cn1
cytotoxicity at 10 µM: -2.79%

O=C(Cn1[nH]c2ccccc2c1=O)N1CCCC(CC2CC2)(C(=O)O)C1 (centres undefined)
cytotoxicity at 10 µM: 3.15%

O=C(NC[C@H]1OC[C@@H](NC2CCC(F)(F)CC2)[C@@H]1O)C1CCCC1
cytotoxicity at 10 µM: -77.9%

Cc1cnn(Cc2cccc(OCC(N)=O)c2)c1
cytotoxicity at 10 µM: -2.84%

CC(=O)c1ccc(N2CCC(CO)(CCOc3ccccc3)CC2)nc1
cytotoxicity at 10 µM: 28.1%

CN(C)CCN1C2(CCN(Cc3nccs3)C2)c2ccccc2S1(=O)=O (centres undefined)
cytotoxicity at 10 µM: -71.8%

O=C(NCCc1ccc(Cl)s1)NCc1nnc2n1CCCC2
cytotoxicity at 10 µM: -2.45%

COC(=O)C1CCCCN1C(=O)c1ccccc1F (centres undefined)
cytotoxicity at 10 µM: 8.96%

COCC1c2nnn(CC3CC3)c2CCN1C(=O)C1CCOCC1 (centres undefined)
cytotoxicity at 10 µM: -136%

O=C(O)CCNC(=O)N1CCc2c([nH]c3ccc(Cl)cc23)C1
cytotoxicity at 10 µM: 11.9%

CC(=O)N1CCC(N2CCOC[C@H]2c2nc(-c3ccc(Cl)s3)c[nH]2)CC1
cytotoxicity at 10 µM: 2.29%

O=C(c1cccnc1O)N(Cc1cccs1)CC1CCCO1 (centres undefined)
cytotoxicity at 10 µM: -11.5%

OCC1CN(Cc2nc(C(F)(F)F)cs2)c2ccccc2O1 (centres undefined)
cytotoxicity at 10 µM: 3.97%

FC(F)(F)c1cccc(-c2c[nH]c(C3CCCN3)n2)c1 (centres undefined)
cytotoxicity at 10 µM: -3.25%

Cc1n[nH]c(C)c1-c1cc(-c2cccc(O)c2)nc(N)c1C#N
cytotoxicity at 10 µM: 26.9%

Cc1nc2c(c(=O)n1C)CN(C(=O)C1CCN(C(=O)C3CCC3)CC1)C2
cytotoxicity at 10 µM: -3.54%

CN(Cc1cnn(C)c1)C(=O)CN1CCCC1Cn1cncn1 (centres undefined)
cytotoxicity at 10 µM: 12.6%

COCCn1ccnc1C1CCCN(C(=O)c2cccnc2SC)C1 (centres undefined)
cytotoxicity at 10 µM: -14.2%

CCC(C)(C)n1nnnc1C(c1cccs1)N1CCc2ccccc2C1 (centres undefined)
cytotoxicity at 10 µM: 0.237%

CC(C)(C)NC(=O)C1CSCN1S(=O)(=O)c1ccccc1S(C)(=O)=O (centres undefined)
cytotoxicity at 10 µM: -4.04%

CN(C(=O)CNc1ccc(C#N)cc1)C1CCN(c2ccccn2)CC1
cytotoxicity at 10 µM: 18.7%

Cc1ccc(C)c(Oc2ccc(CNC(=O)C3CCS(=O)(=O)C3)cn2)c1 (centres undefined)
cytotoxicity at 10 µM: -3.98%

c1ccc(O[C@@H]2CC[C@H]3[C@H]2OCCN3Cc2ccsc2)nc1
cytotoxicity at 10 µM: 1.24%

COCCC(=O)N1CC2(CCN(Cc3cccc(Cl)c3)CC2)C1
cytotoxicity at 10 µM: 5.63%

COC(C)(C)C(=O)N1Cc2cnc(C(C)(C)C)nc2C1
cytotoxicity at 10 µM: -121%

Cc1[nH]c2ccc(CNC3CCN(Cc4ccccn4)CC3)cc2c1C
cytotoxicity at 10 µM: 3.97%

Cn1nc(-c2ccc(Cl)cc2)c(Br)c1C(=O)O
cytotoxicity at 10 µM: -46.8%

CC1CCC(N2CCC(NS(=O)(=O)CCOC(C)C)CC2)CC1 (centres undefined)
cytotoxicity at 10 µM: -0.45%

CC(C)(C)CC(=O)NCCn1nc(C2CCNC2)c2cccnc21 (centres undefined)
cytotoxicity at 10 µM: -0.00173%

Cn1c(C(=O)N2CCC(C(=O)N3CCCC3)CC2)c(Cl)c2ccccc21
cytotoxicity at 10 µM: 3.12%

CCN(C(=O)Nc1nncs1)C(C)c1cccc(OC)c1 (centres undefined)
cytotoxicity at 10 µM: 4.84%

CCn1nc(C)c(CN(CCCN(C)C)Cc2ccccn2)c1C
cytotoxicity at 10 µM: 1.62%

O=C(c1cnccn1)N1CCCC(Cc2cncc3ccccc23)C1 (centres undefined)
cytotoxicity at 10 µM: -31.4%

CC(=O)c1c(F)cccc1NC1CCN(S(=O)(=O)C2CC2)CC1
cytotoxicity at 10 µM: 12.5%

CNC(=O)Cc1nc(CNc2ccc(SC)c(F)c2)cs1
cytotoxicity at 10 µM: -1.99%

OCC(CO)N1CCCC(Cc2ccnc(Nc3ccccn3)c2)C1 (centres undefined)
cytotoxicity at 10 µM: -13.5%

Cc1ccc(O)c(C(=O)N2CCCC2c2nncn2CC(C)C)c1 (centres undefined)
cytotoxicity at 10 µM: -3.27%

CC(C)[C@H]1CN(CCS(C)(=O)=O)C[C@@H]1NC(=O)c1ccc(=O)[nH]c1
cytotoxicity at 10 µM: 3.06%

Cc1ccc(-c2ncc(C(=O)NCCNc3ncccn3)s2)c(C)c1
cytotoxicity at 10 µM: -9.12%

COCCC(=O)N1CCCC1c1nc(C)c2c(n1)N(C)C(=O)CC2 (centres undefined)
cytotoxicity at 10 µM: -1.04%

CCn1ccnc1CN1CCN(CCc2ccccn2)CC1C (centres undefined)
cytotoxicity at 10 µM: -8.74%

CCC(=O)Nc1nnc(CCOc2ccc(OC)cc2)s1
cytotoxicity at 10 µM: 6.31%

CN(C)CC1(O)CCCN(c2ccnc3c(C(F)(F)F)cccc23)C1 (centres undefined)
cytotoxicity at 10 µM: -4.55%

CS(=O)(=O)N1CC[C@H]2C[C@@H](C(=O)N3CCOCC3)O[C@@H]2C1
cytotoxicity at 10 µM: 2.28%

CC1CCCCN1CCNC(=O)NCc1ccc(C#N)cc1F (centres undefined)
cytotoxicity at 10 µM: 0.616%

CCOCC1CCN(C(=O)c2sc(C)cc2OC(F)F)CC1
cytotoxicity at 10 µM: 7.95%

CC1(C)O[C@@](C)([C@H]2CC3(CCN(c4ncccn4)CC3)CO2)CC[C@@H]1O
cytotoxicity at 10 µM: 4.98%

CCCN(Cc1nccn1C)C(=O)c1cc(C(C)C)on1
cytotoxicity at 10 µM: 4.24%

Cc1ccsc1C(=O)NCc1cccnc1N(C)CCc1ccccn1
cytotoxicity at 10 µM: -0.678%

Cn1c(C(=O)N2CCC(C3OCCO3)CC2)c(Cl)c2ccccc21
cytotoxicity at 10 µM: 13.7%

COc1ccc(NC(=O)CCN2CC=C(c3cnn(C)c3)CC2)cc1Cl
cytotoxicity at 10 µM: 6.64%

CC(Cn1ccnc1)NC(=O)N1CCN(Cc2ccncc2)CC1 (centres undefined)
cytotoxicity at 10 µM: -4.1%

Cc1ccccc1C(C(=O)O)N(C)CC1CCOCC1 (centres undefined)
cytotoxicity at 10 µM: 3.88%

NC(=O)CC1CCN(c2cncc(OCc3ccccc3)n2)CC1
cytotoxicity at 10 µM: 8.84%

CCn1ccc(NC(=O)CCc2c(C)noc2C)n1
cytotoxicity at 10 µM: 7.16%

CNc1ccc(CC2CCCN(C(=O)c3cnco3)C2)nn1 (centres undefined)
cytotoxicity at 10 µM: -8.55%

CC(O)CNC(=O)NCc1cccnc1OC1CCCC1 (centres undefined)
cytotoxicity at 10 µM: 2.29%

CSc1cccc(CN(C)C(=O)C2CC(=O)N(CCN(C)C)C2)c1 (centres undefined)
cytotoxicity at 10 µM: -16.5%

CS(=O)(=O)N1C[C@H](C(=O)Nc2cccnc2)C[C@H]2OCC[C@H]21
cytotoxicity at 10 µM: 11.3%

Cn1nc2c(cc1=O)CN(CCN1CCCC1=O)CC2
cytotoxicity at 10 µM: -31.1%

Cc1noc(C)c1C(=O)NCc1cccnc1N(C)C
cytotoxicity at 10 µM: -9.42%

Cc1cc(C(=O)NCc2ccnc(N3CCN(C)CC3)c2)c(C)s1
cytotoxicity at 10 µM: -10.7%

Cc1cccc(CN2C[C@@H]3CCCO[C@@H]3[C@H](Nc3ccccn3)C2)n1
cytotoxicity at 10 µM: 0.939%

Cc1cc(C2CCCN2Cc2nnc(-c3ccco3)o2)on1 (centres undefined)
cytotoxicity at 10 µM: 8.92%

Cc1nn(C)c2c(N3CCSCC3)nc(C3CC3)nc12
cytotoxicity at 10 µM: 7.29%

O=S(=O)(NCc1ccc(S(=O)(=O)N2CCCC2)s1)c1ccc(F)cc1Cl
cytotoxicity at 10 µM: -39.9%

O=c1cc(CN2CC[C@@H]3CC[C@H](C2)N3)c2cccc3c2n1CCC3
cytotoxicity at 10 µM: 9.64%

COc1ccc(-c2nc(C#N)c(N(C)C)o2)cc1S(=O)(=O)N1CCCC1
cytotoxicity at 10 µM: -0.773%

CC1=C(C(=O)NCc2cccnc2-n2cnc3ccccc32)OCCO1
cytotoxicity at 10 µM: -2%

CC(=O)N1CCC2(CC1)CN(C)C(=O)C[C@H]2C(F)(F)F
cytotoxicity at 10 µM: -161%

CN1CCN(C(=O)CCn2ncc3ccccc32)CC(C(N)=O)C1 (centres undefined)
cytotoxicity at 10 µM: 4.33%

CC(C)Cc1noc(CN2CCN(CCOc3ccc(Cl)cc3)CC2)n1
cytotoxicity at 10 µM: 24%

COCCN(Cc1ccco1)Cc1nc(-c2ccccc2)no1
cytotoxicity at 10 µM: 6.4%

CC1(C)CN(Cc2ccncc2)CCS1(=O)=O
cytotoxicity at 10 µM: -4.95%

Cc1ccccc1C(NC(=O)NCC1(CO)CC1)C1CC1 (centres undefined)
cytotoxicity at 10 µM: -7.16%

Cc1cc(-c2cnc(N3CCCC3)nc2-c2ccc(C)s2)on1
cytotoxicity at 10 µM: -0.279%

CN(Cc1ccco1)[C@@H]1CN(CC2CCOCC2)[C@@H]2CCCO[C@H]12
cytotoxicity at 10 µM: -76.4%

Cc1nc(NS(=O)(=O)c2cc(C)c(Br)cc2C)no1
cytotoxicity at 10 µM: 5.42%

Cc1cc(C)n(NC(=O)c2cccc3c2OCC3)c(=O)c1
cytotoxicity at 10 µM: 1.91%

Cc1cc(CN2CC[C@H]3C[C@@H](c4nccs4)O[C@@H]3C2)no1
cytotoxicity at 10 µM: -84.8%

Cc1cnc(CCN(C)C(=O)c2cccc(N(C)C)c2)s1
cytotoxicity at 10 µM: 2.05%

CCNC(=O)c1cc(OC)c(OC)cc1N(C)S(C)(=O)=O
cytotoxicity at 10 µM: 1.56%

Cc1nn(C)c2c(NCc3cccnc3)nc(C3CC3)nc12
cytotoxicity at 10 µM: -9.84%

OC1(CNCc2noc(Cc3ccccc3)n2)CCCNC1 (centres undefined)
cytotoxicity at 10 µM: 5.19%

CN(Cc1cccc(-n2cccn2)c1)Cc1c[nH]cn1
cytotoxicity at 10 µM: 5.67%

CN(C)c1cc(CNC(=O)c2ccc(F)cc2)ccn1
cytotoxicity at 10 µM: -22.9%

CCOC(C)c1nccn1Cc1noc(CC)n1 (centres undefined)
cytotoxicity at 10 µM: -9.06%

CC(=O)Nc1nc(C(=O)NCc2ccc(N3CCCC3)nc2)cs1
cytotoxicity at 10 µM: -2.6%

O=c1ccc(-c2cccs2)nn1CN1CCOCC1
cytotoxicity at 10 µM: 5.68%

CCCC(=O)N1CCCC(C(=O)c2cnn(-c3ccc(F)cc3)c2N)C1 (centres undefined)
cytotoxicity at 10 µM: 4.67%

CS(=O)(=O)NC[C@]12COC[C@H]1CN(C(=O)c1ccoc1)C2
cytotoxicity at 10 µM: 4.34%

CCCN1CCC(c2nc3ccc(-c4ccccc4)cn3n2)CC1
cytotoxicity at 10 µM: -129%

COc1ccc(CN2CC[C@@H]3[C@H]2CCC(=O)N3c2cnn(C)c2)cc1
cytotoxicity at 10 µM: 17.4%

O=C(CCc1ccccn1)N1CCCC(n2cncn2)C1 (centres undefined)
cytotoxicity at 10 µM: -15.5%

CCn1[nH]c(C)c2c(C(F)(F)F)cc(=O)nc1-2
cytotoxicity at 10 µM: -1.26%

O=C(NCCn1ccnc1)c1ccn(-c2ccccc2F)n1
cytotoxicity at 10 µM: 0.533%

O=C([C@@H]1COC[C@H]2CN(C3CCOCC3)C[C@H]21)N1CCCO1
cytotoxicity at 10 µM: -3.2%

Cc1cc(NC(=O)CC2(Cn3cnnn3)CCCCC2)nn1C
cytotoxicity at 10 µM: 10.4%

CS(=O)(=O)NCC1CCCN(C(=O)COCC2CC2)C1 (centres undefined)
cytotoxicity at 10 µM: 4.28%

Cc1ccsc1CN(Cc1ccccn1)CC(O)CO (centres undefined)
cytotoxicity at 10 µM: 0.773%

CC(C)CCC(C)NC(=O)CN1C=Nc2ccccc2S1(=O)=O (centres undefined)
cytotoxicity at 10 µM: -1.64%

CC(C(=O)N1CCOCC1)S(=O)(=O)Cc1noc(C(C)(C)C)n1 (centres undefined)
cytotoxicity at 10 µM: -14.2%

Cc1cnc(C(=O)N2CCCCC2c2nc(C)cs2)cn1 (centres undefined)
cytotoxicity at 10 µM: -15.3%

CCNC(=O)CCC(=O)NC1(c2cccc(C(F)(F)F)c2)CCC1
cytotoxicity at 10 µM: -39.8%

Cc1cc(NC(=O)CN2CCc3cnc(C)nc3C2)on1
cytotoxicity at 10 µM: -5.33%
